Measured values taken from ChEMBL document CHEMBL1144898, “Structure-based design and synthesis of novel potent Na+,K+ -ATPase inhibitors derived from a 5alpha,14alpha-androstane scaffold as positive inotropic compounds” (J Med Chem, 2003).
pIC50: −log10 of the molar value.

Experiments:
[1] = system: Cavia porcellus; assay: Inotropic activity by slow intravenous infusion in anesthetized guinea pigs(Maximal increase in+dp/dtmax); format: functional
Outline: (§1)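 Anesthetized guinea pigs given compound by slow intravenous infusion; contractility read as +dP/dtmax. Values are the maximal increase in +dP/dtmax, the dose inducing the maximum inotropic effect, and the dose raising +dP/dtmax by 80% taken from dose–response curves.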

[2] = target: Sodium/potassium-transporting ATPase; assay: Inhibitory activity against Na+/K+ ATPase was determined; format: protein-complex assay, Canis lupus familiaris
[3] = system: Cavia porcellus; assay: Inotropic activity by slow intravenous infusion in anesthetized guinea pigs(Dose inducing maximum positive inotropic effect); format: functional; outline: as §1
[4] = (§2) Inotropic activity by slow intravenous infusion in anesthetized guinea pigs; format: organism-based, Cavia porcellus; details: guinea pig, in vivo, read-out: LD/ED80
[5] = system: Cavia porcellus; assay: Inotropic activity by slow intravenous infusion in anesthetized guinea pigs (dead/treated ratio = 3/3); format: functional
[6] = system: Cavia porcellus; assay: Inotropic activity by slow intravenous infusion in anesthetized guinea pigs(Inotropic potency:dose increasing +dp/dtmax by 80%); format: functional; outline: as §1
[7] = system: Cavia porcellus; assay: Inotropic activity by slow intravenous infusion in anesthetized guinea pigs (dead/treated ratio = 10/10); format: functional
[8] = system: Cavia porcellus; assay: Inotropic activity by slow intravenous infusion in anesthetized guinea pigs (dead/treated ratio = 1/3); format: functional
[9] = system: Cavia porcellus; assay: Inotropic activity by slow intravenous infusion in anesthetized guinea pigs (dead/treated ratio = 1/5); format: functional
[10] = system: Cavia porcellus; assay: as §2; format: organism-based; details: guinea pig, in vivo
[11] = system: Cavia porcellus; assay: Inotropic activity by slow intravenous infusion in anesthetized guinea pigs (dead/treated ratio = 7/8); format: functional
[12] = system: Sodium/potassium-transporting ATPase (Canis lupus familiaris); assay: Inhibition activity against Na+/K+ ATPase (relative potency in comparison to digitoxigenin)

Structure (SMILES): C[C@]12CC/C(=N\OCCN)C[C@@H]1[C@H](O)C[C@@H]1[C@@H]2CC[C@]2(C)C(O)CC[C@@H]12 (stereo not given in full)
- Increase [1]: 158%
- pIC50 [2]: 5.70
- EDmax [3]: 4.13 µM/kg
- selectivity ratio [4]: 9.6
- Dead/treated [5]: 3
- ED80 [6]: 0.97 µM/kg

Structure (SMILES): C[C@H]1O[C@@H](O[C@H]2[C@@H](O)C[C@H](O[C@H]3[C@@H](O)C[C@H](O[C@H]4CC[C@@]5(C)[C@H](CC[C@@H]6[C@@H]5C[C@@H](O)[C@]5(C)[C@@H](C7=CC(=O)OC7)CC[C@]65O)C4)O[C@@H]3C)O[C@@H]2C)C[C@H](O)[C@@H]1O [DIGOXIN]
- Increase [1]: 127%
- EDmax [3]: 0.97 µM/kg
- Dead/treated [7]: 10
- ED80 [6]: 0.41 µM/kg

Structure (SMILES): C[C@]12CCC(=NOCCN)C[C@@H]1[C@@H](O)C[C@@H]1[C@@H]2CC[C@]2(C)C(=O)CC[C@@H]12 (stereo in doubt; 22n)
- Increase [1]: 154%
- Dead/treated [8]: 1
- pIC50 [2]: 5.60
- EDmax [3]: 111.2 µM/kg
- selectivity ratio [4]: 9.2
- ED80 [6]: 14.8 µM/kg

Structure (SMILES): C[C@]12CC/C(=N\OCCCN)C[C@@H]1C(=O)C[C@@H]1[C@@H]2CC[C@]2(C)C(=O)CC[C@@H]12
- Increase [1]: 129%
- Dead/treated [8]: 1
- pIC50 [2]: 6.10
- EDmax [3]: 18.2 µM/kg
- ED80 [6]: 6.55 µM/kg

Structure (SMILES): C[C@]12CCC(=NOCCN)C[C@@H]1[C@@H](O)C[C@@H]1[C@@H]2CC[C@]2(C)C(=O)CC[C@@H]12 (stereo in doubt; 22g)
- Increase [1]: 207%
- pIC50 [2]: 5.92
- EDmax [3]: 54.6 µM/kg
- Dead/treated [9]: 1
- LD/ED80 [10]: 17.8
- ED80 [6]: 5.3 µM/kg

Structure (SMILES): CC(=O)NCCO/N=C1\CC[C@@]2(C)[C@H](C1)C(=O)C[C@@H]1[C@@H]2CC[C@]2(C)C(=O)CC[C@@H]12
- pIC50 [2]: < 5.00

Structure (SMILES): C[C@]12CC/C(=N/OCCCN)C[C@@H]1[C@H](O)CC1C2CC[C@]2(C)C(O)CC[C@@H]12 (stereo not given in full)
- pIC50 [2]: 5.52

Structure (SMILES): C[C@]12CCC(=NOCCN)C[C@@H]1C(=O)C[C@@H]1[C@@H]2CC[C@]2(C)C(=O)CC[C@@H]12 [ISTAROXIME]
- Increase [1]: 190%
- EDmax [3]: 17.9 µM/kg
- selectivity ratio [4]: 20.2
- Dead/treated [11]: 7
- ED80 [6]: 4.84 µM/kg

Structure (SMILES): C[C@]12CC/C(=N\OCCCN)C[C@@H]1[C@H](O)C[C@@H]1[C@@H]2CC[C@]2(C)C(O)CC[C@@H]12 (stereo not given in full)
- Increase [1]: 99%
- Dead/treated [8]: 1
- pIC50 [2]: 5.70
- EDmax [3]: 7.37 µM/kg
- ED80 [6]: 1.58 µM/kg

Structure (SMILES): C[C@]12CC/C(=N/OCCN)C[C@@H]1[C@H](O)CC1C2CC[C@]2(C)C(O)CC[C@@H]12 (stereo not given in full)
- pIC50 [2]: 4.92

Structure (SMILES): C[C@]12CCC(=NOCCN)C[C@@H]1[C@H](O)CC1C2CC[C@]2(C)C(O)CC[C@@H]12 (stereo not given in full)
- pIC50 [2]: 5.80

Structure (SMILES): C[C@]12CC/C(=N\OCCN)C[C@@H]1C(=O)C[C@@H]1[C@@H]2CC[C@]2(C)C(O)CC[C@@H]12 (stereo not given in full)
- pIC50 [2]: 6.22

Structure (SMILES): C[C@H]1/C(=C/C(=O)OCCN(C)C)CCC2C1C(=O)CC1C(C)(C)[C@@H](O)CC[C@]21C (stereo not given in full) [CASSAINE]
- pIC50 [2]: 5.30
- Relative potency [12]: 0.1

Structure (SMILES): C[C@]12CC/C(=N\OCCN)C[C@@H]1C(O)C[C@@H]1[C@@H]2CC[C@]2(C)C(O)CC[C@@H]12 (stereo not given in full)
- pIC50 [2]: 5.00
